Test results from paper PMC5756543 (The Journal of Nutritional Biochemistry, 2017).
One block for each compound: values may come before it.

Assays:
Caco-2 cells [1] = experiment: HT transport and phase II metabolism across differentiated Caco-2 monolayers; type: in vitro ADME, human; conditions: for rate of appearance of HT conjugate in apical compartment / rate of appearance of HT conjugate in basal compartment: 20 μM HT apical, HT-7-sul as HT-3′-sul equivalents; for effect on efflux of HT-7-glu to both compartments: chronic treatment 1 mM 14 days (discussion); for decrease of HT-3′-glu 2 formation: acetate: in both compartments
Summary of the method: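 Caco-2 monolayers on transwells were pretreated apically with 1 mM SCFA/lactate or mix from day 7 to day 21–23. Cells were equilibrated in HBSS (1.8 mM CaCl2, pH 7.4) for 30 min at 37°C, and monolayers below 930 Ω cm2 TEER were discarded. Apical 20 µM test compound was applied for 1 h. Both compartments were sampled with 100 µM ascorbic acid and analysed by LC-MS/MS MRM (daidzein internal standard, matrix-matched calibration). n=6 in duplicate; t test.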

ABCG2 protein = ABCG2 protein abundance by ProteinSimple WES in Caco-2 cells; type: cell-based, human; conditions: vs control; for decrease of ABCG2 protein levels: 1 mM 14 days
Summary of the method: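 Transwell Caco-2 monolayers received 1 mM apical SCFA/lactate or mix (0.25 mM each) from day 7 and were lysed at 21–23 days in Bicine-CHAPS with inhibitors, then BCA-quantified. For capillary WES, 1.5 mg/ml lysate was used with 95°C denaturation for 5 min. α-Tubulin loading control came from the same sample in separate capillaries. Peak areas were quantified. Mean of 3–6 biological replicates ±S.E.M.; t test.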

MCT1 (SLC16A1) mRNA = experiment: MCT1 gene expression by ddPCR in Caco-2 cells; type: cell-based, human; conditions: 1 mM 14 days, vs control
Summary of the method: (§1)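 Caco-2 cells were seeded on transwells at 6×104 cm−2 and grown 21–23 days. From day 7 the apical medium was FBS-free with 1 mM Na-acetate, -propionate, -butyrate, -lactate or an equimolar mix (0.25 mM each); basal medium had 20% FBS; 0.1% DMSO served as control. RNA (1 µg) was reverse-transcribed. Duplex TaqMan ddPCR used 0.65 ng cDNA per reaction, with target FAM and TBP VIC. Copies/ng cDNA were derived by Poisson analysis. Four biological replicates from two seedings, each with three technical replicates; t test.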

Caco-2 cells [2] = experiment: Transepithelial Electrical Resistance; type: cell-based, human; conditions: 1 mM apical pretreatment 14 days, n=36; for average TEER value after pretreatment: untreated 1149±23
Summary of the method: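 Caco-2 cells were seeded on transwells at 6×104 cm−2 and exposed apically from day 7 to 1 mM Na-acetate, -propionate, -butyrate, -lactate or mix in FBS-free medium (basal 20% FBS; 0.1% DMSO control). At 21–23 days, after HBSS washes and 30 min equilibration at 37°C, 10% CO2, TEER was measured with a voltohmmeter; t test.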

ABCG2 mRNA = experiment: ABCG2 gene expression by ddPCR in Caco-2 cells; type: cell-based, human; conditions: vs control; for decrease of ABCG2 mRNA: 1 mM 14 days (mix 0.25 mM each); for effect on ABCG2 mRNA: 1 mM 14 days
Summary of the method: as §1

Caco-2 cells [3] = experiment: FA transport and metabolism across differentiated Caco-2 monolayers; type: in vitro ADME, human; conditions: for effect on FA-sul in apical compartment / increase of FA-glu in basal compartment: n=6, P<.01; for effect on transepithelial transport of FA (apical to basolateral): vs untreated (abstract, discussion)
Summary of the method: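 Caco-2 monolayers were pretreated apically with 1 mM SCFA/lactate or mix from day 7 and used at 21–23 days after 30 min HBSS (pH 7.4) equilibration at 37°C; monolayers with TEER <930 Ω cm2 were discarded. Apical 500 µM test compound was applied for 1 h. Apical and basal samples were stabilised with ascorbic acid and spiked with acetic acid (10 mM final) and DMCA internal standard (10 µM final). LC-MS/MS MRM quantified parent and conjugates. Six biological replicates in duplicate; t test.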

MCT4 (SLC16A3) mRNA = experiment: MCT4 gene expression by ddPCR in Caco-2 cells; type: cell-based, human; conditions: vs control; for increase of MCT4 mRNA: 1 mM 14 days (mix 0.25 mM each), n=4
Summary of the method: as §1

Caco-2 cells [4] = experiment: SA transport across differentiated Caco-2 monolayers; type: in vitro ADME, human; conditions: for effect on SA transport / increase of SA in the basolateral compartment: 1 mM 14 days, vs untreated cells; for increase of SA in the basolateral compartment: n=6, P=.003
Summary of the method: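 Pretreated Caco-2 transwell monolayers (1 mM apical SCFA/lactate or mix from day 7, used at 21–23 days) were equilibrated in HBSS (pH 7.4) for 30 min at 37°C; monolayers under 930 Ω cm2 TEER were excluded. Apical 1 mM MCT substrate was incubated for 30 min. Both compartments were analysed by HPLC-UV at 303 nm, with DMCA internal standard at 326 nm. Six biological replicates in duplicate; t test, P<.01.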

UGT1A protein = UGT1A protein abundance by ProteinSimple WES in Caco-2 cells; type: cell-based, human; conditions: 1 mM 14 days; for decrease of UGT1A protein levels: vs control; for effect on UGT1A protein: vs control (discussion)
MCT1 protein = MCT1 protein abundance by ProteinSimple WES in Caco-2 cells; type: cell-based, human; conditions: 1 mM 14 days, vs control
MCT4 protein = MCT4 protein abundance by ProteinSimple WES in Caco-2 cells; type: cell-based, human; conditions: 1 mM 14 days (mix 0.25 mM each), vs control
[5] = 1 mM 14 days, vs untreated, n=6, P<.01
[6] = 1 mM 14 days, vs untreated, n=6, P<.001

Compound: CC(O)C(=O)[O-].[Na+] (centres unmarked) [lactate, Na-lactate]
decrease of all HT phase II conjugates in apical compartment (Caco-2 cells [1]; 1 mM 14 days, vs untreated): 13–40%
effect on HT-3′-sul efflux to the apical direction (Caco-2 cells [1]; 1 mM 14 days, vs untreated): lower
effect on HT-3′-glu 1 in basolateral side (Caco-2 cells [1]; [5]): substantially decreased
effect on HT-3′-glu 2 in basolateral side (Caco-2 cells [1]; [5]): substantially decreased
decrease of ABCG2 protein levels (ABCG2 protein): ~ 50%
decrease of MCT1 mRNA (MCT1 (SLC16A1) mRNA): 20–30%
average TEER value after pretreatment (Caco-2 cells [2]): 1232±25 Ω cm^2
increase of TEER (resistance) (Caco-2 cells [2]; vs untreated cells): 7%
decrease of ABCG2 mRNA (ABCG2 mRNA): 20–30%
effect on FA-sul in basolateral compartment (Caco-2 cells [3]; 1 mM 14 days, vs untreated): substantially decreased
effect on FA-sul in apical compartment (Caco-2 cells [3]; 1 mM 14 days, vs untreated): substantially decreased
decrease of MCT4 mRNA (MCT4 (SLC16A3) mRNA; 1 mM 14 days, P<.001): 20–30%
effect on SA transport (Caco-2 cells [4]): did not affect
decrease of UGT1A protein levels (UGT1A protein): ~ 30%

Compound: CCC(=O)[O-].[Na+] [propionate, Na-propionate]
effect on HT-3′-sul basolateral transport (Caco-2 cells [1]; 1 mM 14 days, vs untreated): stimulated
effect on HT-7-sul basolateral transport (Caco-2 cells [1]; 1 mM 14 days, vs untreated): stimulated
increase of HT-3′-glu 1 in basolateral side (Caco-2 cells [1]; [5]): 34%
increase of HT-7-glu in basal compartment (Caco-2 cells [1]; [5]): 42%
effect on efflux of HT-7-glu to both compartments (Caco-2 cells [1]): increased
decrease of ABCG2 protein levels (ABCG2 protein): ~ 40%
effect on MCT1 gene expression (MCT1 (SLC16A1) mRNA): unchanged
effect on MCT1 protein levels (MCT1 protein): without significant effects
effect on MCT4 protein levels (MCT4 protein): without significant effects
decrease of ABCG2 mRNA (ABCG2 mRNA): ~ 18%
effect on FA-sul in basolateral compartment (Caco-2 cells [3]; 1 mM 14 days, vs untreated): favored over efflux to the apical compartment
increase of FA-glu in apical compartment (Caco-2 cells [3]; 1 mM 14 days, vs untreated): 72%
effect on transepithelial transport of FA (apical to basolateral) (Caco-2 cells [3]; 1 mM 14 days): strongly enhanced
higher concentration of DHFA in apical compartment (Caco-2 cells [3]; [6]): 4.1 fold
higher concentration of DHFA in basal compartment (Caco-2 cells [3]; [6]): 3.4 fold
increase of FA-glu in basal compartment (Caco-2 cells [3]; 1 mM 14 days, vs untreated): 83%
increase of MCT4 mRNA (MCT4 (SLC16A3) mRNA): ~ 29%
increase of SA in the basolateral compartment (Caco-2 cells [4]): 21%
effect on UGT1A protein (UGT1A protein): did not affect

Compound: CCCC(=O)O [butyrate, Na-butyrate]
effect on HT-3′-sul efflux to the apical direction (Caco-2 cells [1]; 1 mM 14 days, vs untreated): lower
increase of HT-7-glu in basal compartment (Caco-2 cells [1]; [5]): 23%
decrease of HT-3′-glu 2 formation (Caco-2 cells [1]; [5]): 30–40%
effect on efflux of HT-7-glu to both compartments (Caco-2 cells [1]): increased
effect on ABCG2 protein levels (ABCG2 protein; 1 mM 14 days (mix 0.25 mM each)): not reflected in protein changes
decrease of MCT1 mRNA (MCT1 (SLC16A1) mRNA): ~ 30%
average TEER value after pretreatment (Caco-2 cells [2]): 1066±31 Ω cm^2
decrease of average TEER values (Caco-2 cells [2]; vs untreated cells): 7%
increase of MCT1 protein (MCT1 protein; n=3, P=.01): ~ 40%
effect on MCT4 protein levels (MCT4 protein): not affected
effect on ABCG2 mRNA (ABCG2 mRNA): decreased
effect on transepithelial transport of FA (apical to basolateral) (Caco-2 cells [3]; 1 mM 14 days): strongly enhanced
effect on FA-sul in apical compartment (Caco-2 cells [3]; 1 mM 14 days, vs untreated): lower
increase of FA-glu in basal compartment (Caco-2 cells [3]; 1 mM 14 days, vs untreated): ~ 40%
effect on MCT4 mRNA (MCT4 (SLC16A3) mRNA; 1 mM 14 days): not affected
increase of SA in the basolateral compartment (Caco-2 cells [4]): 32%
effect on UGT1A protein (UGT1A protein): did not affect

Compound: CC(=O)[O-].[Na+] [acetate, Na-acetate]
effect on HT-3′-sul efflux to the apical direction (Caco-2 cells [1]; 1 mM 14 days, vs untreated): lower
decrease of HT-3′-glu 2 formation (Caco-2 cells [1]; [5]): 20%
increase of MCT1 mRNA (MCT1 (SLC16A1) mRNA; n=4, P≤.02): ~ 20%
decrease of MCT1 protein (MCT1 protein; n=3, P<.005): ~ 30%
effect on ABCG2 mRNA (ABCG2 mRNA): unaffected
effect on FA transport and metabolism (Caco-2 cells [3]; 1 mM 14 days, vs untreated): no effect
increase of MCT4 mRNA (MCT4 (SLC16A3) mRNA): ~ 20%
effect on SA transport (Caco-2 cells [4]): did not affect
decrease of UGT1A protein levels (UGT1A protein): ~ 25%

The next lines start with the values.

conjugate formed (basal + apical) as share of original HT added apically (Caco-2 cells [1]; untreated cells, 1 h): 2.4%
rate of appearance of HT conjugate in apical compartment (Caco-2 cells [1]; untreated cells, 1 h): 3.87 ± 0.07 pmol/min
rate of appearance of HT conjugate in basal compartment (Caco-2 cells [1]; untreated cells, 1 h): 12.33 ± 0.57 pmol/min
Compound: COc1ccc([C@@H]2CC(=O)c3c(O)cc(O[C@@H]4O[C@H](C(=O)O)[C@@H](O)[C@H](O)[C@H]4O)cc3O2)cc1O [HT-7-glu, Hesperetin-7-O-glucuronide]

HT transported unchanged to the basolateral compartment (Caco-2 cells [1]; cells not treated with SCFA, 20 μM HT (40 nmol) apical, 1 h): 87 ± 26 pmol/min
HT transported to basolateral compartment, share of HT added apically (Caco-2 cells [1]; cells not treated with SCFA, after 60 min incubation): 13%
Compound: COc1ccc([C@@H]2CC(=O)c3c(O)cc(O)cc3O2)cc1O [HT, hesperetin]

FA transported to the basal compartment (Caco-2 cells [3]; untreated cells, 500 μM FA (1 μmol) apical, 1 h): 1.73 ± 0.17 nmol/min
FA transported to basal compartment, share of added FA (Caco-2 cells [3]; untreated cells, after 1 h): 10.4%
Compound: COc1cc(/C=C/C(=O)O)ccc1O [FA, ferulic acid]

rate of appearance of HT conjugate in apical compartment (Caco-2 cells [1]; untreated cells, 1 h): 2.8 ± 0.1 pmol/min
rate of appearance of HT conjugate in basal compartment (Caco-2 cells [1]; untreated cells, 1 h): 2.53 ± 0.06 pmol/min
Compound: COc1ccc(C2CC(=O)c3c(O)cc(O)cc3O2)cc1OS(=O)(=O)O (centres unmarked) [HT-3′-sul, hesperetin-3′-O-sulfate]

SA transported to the basolateral side, share of original amount added apically (Caco-2 cells [4]; 1 mM SA apical, within 30 min): ~ 10%
Compound: O=C(O)c1ccccc1O [SA, salicylic acid, reference compound]

rate of appearance of HT conjugate in apical compartment (Caco-2 cells [1]; untreated cells, 1 h): 2.6 ± 0.06 pmol/min
rate of appearance of HT conjugate in basal compartment (Caco-2 cells [1]; untreated cells, 1 h): 1.9 ± 0.03 pmol/min
Compound: COc1ccc([C@@H]2CC(=O)c3c(O)cc(OS(=O)(=O)O)cc3O2)cc1O [HT-7-sul, hesperetin-7-O-sulfate]
